# Test results published in the RNAGym collection of RNA variant scans (doi:10.1126/science.aae0568).
# This sample holds only a part of the variants without activity.
# B1: tRNA (parent)
# chain: GUUCCGUUGGCGUAAUGGUAACGCGUCUCCCUCCUAAGGAGAAGACUGCGGGUUCGAGUCCCGUACGGAACG
# Variants of: B1
# Assay: yeast fitness relative to wild type (ratio to wild type); higher = fitter; tRNA-Arg(CCU), competitive growth, 37 C, YPD
# In short: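 Changes in genotype frequencies gave Darwinian fitness relative to wild type. Frequencies were read by 100-nucleotide paired-end sequencing of gene amplicons before and after pooled Saccharomyces cerevisiae strains, carrying tRNA-Arg(CCU) gene variants at the native locus, were competed in YPD at 37°C for 24 hours in six replicates. A genotype was kept only with ≥ 100 starting reads, and estimates < 0.5 were set to 0.5.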
row,Variant,yeast fitness
1,G12C C22G G25C G48A,0.915
2,G12C G25A,0.848
3,G12C A20C C31G,0.596
4,G12A G68C,0.667
5,G12A G68U,0.863
6,G12A G23A C27G C30G,≤ 0.5
7,G12C A20G C46G,0.548
8,G12C A45U C62G A65G,0.604
9,G12C G44C C66U,0.573
10,G12C G18C G67U,≤ 0.5
11,U13A A14G C66U G68C,≤ 0.5
12,U13A C29G C30G C49A G56C C61U,0.635
13,G12C U19C,0.66
14,G12C C31A A40C C62U,≤ 0.5
15,G12C U13C U26A C33A C34G,≤ 0.5
16,G12C C22U A40C G52C G67A,≤ 0.5
17,G12C C34G,0.696
18,G12A C22A C29U A69U,≤ 0.5
19,C11U U32A A70C,0.614
20,G12A A36G U47G G63A A65U,≤ 0.5
21,G12A U19C G23C G67C,≤ 0.5
22,G12C C27A G38A,0.584
23,G12A G25A A70C,0.76
24,U13A A21C U35C G39A A42C A43G C46U A65C,0.55

row,Variant,yeast fitness
1,U13A C27U C55G,≤ 0.5
2,G12A G39C C46A,0.554
3,G12A G18C C29U A57C A65C,≤ 0.5
4,G12A C46G,1
5,G12C U16A C60G C61U G68A,≤ 0.5
6,G12A G63A,0.897
7,U13A C33U A45C C46G U54C A69U,≤ 0.5
8,G12C C29U A42U U47C C62U,≤ 0.5
9,G12C C34U C46A,≤ 0.5
10,G12C C29G,0.58
11,G12C C24U,0.651
12,C11U U28A C33G,0.619
13,G12U A36G,0.758
14,C11U U32C A45C,0.885
15,G12A C24U C61A G67A,≤ 0.5
16,G12A A57U,0.668
17,G12A A57G,0.909
18,U13A C31A G44A A65G A70U,≤ 0.5
19,G12C A40G G50U C62U,≤ 0.5
20,G12A U19C A21U,0.905
21,G12A U19C A21C,0.685
22,G12A U26A C30G C33U,≤ 0.5
23,U13A A20G C24U U35C C49U C60A C66G,≤ 0.5
24,G12C C33U A42C,≤ 0.5

row,Variant,yeast fitness
1,G12A A15U C24A A45G,≤ 0.5
2,G12A G18A U19C C55U A57C G58C G63A,≤ 0.5
3,C11U U28A G58C A70C,≤ 0.5
4,G12A A20G G63A,≤ 0.5
5,U13A C29U A43G U54A U59C C61A,≤ 0.5
6,G12A C30U A45C C60G,≤ 0.5
7,G12C U26A C33A C34G A69G,≤ 0.5
8,G12A A36U U54C,0.54
9,G12A G25A C60A,≤ 0.5
10,U13A C22U,0.859
11,C11U U35C C55A A69U,≤ 0.5
12,G12A G58C,0.935
13,C11U U32G U54A G67C,≤ 0.5
14,G12A G39C U47A,≤ 0.5
15,G12C U19G A20C A21C C31U C61A,≤ 0.5
16,G12C C22U U54C,0.683
17,G12A C22G C29G C30U A36U U47C,0.571
18,G12C C31U A65C A69U,≤ 0.5
19,U13A U26G C27A G39C A42G G51C C66U A69U,≤ 0.5
20,G12A C62U A70U,0.695
21,G12A A15G G39C,≤ 0.5
22,G12A G25A C30G G58C C66A,≤ 0.5
23,G12A A21G C46A,0.936
24,U13A A15G U16G A57G C61A,≤ 0.5

row,Variant,yeast fitness
1,G12A U32G U35A G38C G51C C66U,≤ 0.5
2,G12C A20U A21G C22G G50A C61A,≤ 0.5
3,G12A C27U C30G G68U,≤ 0.5
4,U13A A21U A42U G44C,0.652
5,U13A A20G A42G C46U,≤ 0.5
6,U13A G52A,0.643
7,G12C G63C,0.699
8,C11U U64A,0.71
9,C11U U64C,0.879
10,G12A U28G C33G,≤ 0.5
11,G12A C24A A36U G51C C55U A69C A70U,0.532
12,G12C A21U G50C A70C,≤ 0.5
13,G12A C27U A42U C62U,≤ 0.5
14,U13A A57C,0.604
15,U13A G25C A45G,0.535
16,G12A U13G G67A,≤ 0.5
17,G12C G23C A42U G44C U54A,≤ 0.5
18,G12A G52A,0.688
19,U13A A14U C22A G48C,≤ 0.5
20,G12A C27G A36U A65U,≤ 0.5
21,G12A U19C,0.982
22,G12C G17A A20U G58U,≤ 0.5
23,G12C A65U,0.735
24,G12C U32G C33G G58A,≤ 0.5

row,Variant,yeast fitness
1,G12C U54A A65C,≤ 0.5
2,C11U U47A C60G C62A,≤ 0.5
3,G12C A70U,0.707
4,G12A G23A U35G A36G C62U A69G,≤ 0.5
5,G12A G52A G68A,≤ 0.5
6,G12C A15U C24A,0.528
7,G12C A57C,0.545
8,G12A A45C C49G,0.619
9,G12C C24G U35C,≤ 0.5
10,G12A C27A C29U A36G,≤ 0.5
11,G12C U13C A20C C24G G39C G68C,0.511
12,G12C A20C C31G A65G,0.527
13,G12A U32G C46A,≤ 0.5
14,G12A C24U C27A A70U,≤ 0.5
15,G12A U35G G58A G68A,≤ 0.5
16,U13A C55A C60G C62G,≤ 0.5
17,G12A A57C C66G,≤ 0.5
18,G12A U13C C49U,0.674
19,G12A A20U C62U A65G,≤ 0.5
20,G12A C27U G67A,0.571
21,G12A C24G G68A,≤ 0.5
22,G12C A45U A70U,0.564
23,U13A A21C A42G,0.502
24,G12C U13A G23A A37C C61U,0.586

row,Variant,yeast fitness
1,U13A C30U C55G G58C G67U,≤ 0.5
2,C11U U35A G38A G56C,≤ 0.5
3,G12A A36C A37C U53G A70C,≤ 0.5
4,G12A C55U,0.908
5,G12C G18C G25A C66U,≤ 0.5
6,U13A C27U G50U,0.674
7,G12A C27A C30G,0.626
8,G12A C30G C46G,≤ 0.5
9,G12A C60A A70G,≤ 0.5
10,G12A C33U A36C C62U,0.553
11,G12C C60A,0.588
12,U13A C24G G25A G39C A40C G51C A69U A70C,≤ 0.5
13,G12C C27A G56C,0.702
14,U13A C34A A37G,≤ 0.5
15,G12A C33U,0.839
16,G12A U19C A21U G58C,0.94
17,U13A G51A G56A,0.628
18,G12A G25A C62G,≤ 0.5
19,G12A C24G U47A C49G A69C,≤ 0.5
20,U13A A21C U35C G39A A42C A43G C46U,0.63
21,G12A A20G C24U C27A A70U,≤ 0.5
22,G12C A15U C33U C49G G58A,≤ 0.5
23,G12A U47C C49A A57U,0.53
24,U13A A15C A45G C55U C61G A69C,≤ 0.5

row,Variant,yeast fitness
1,G12C U16A A21C,≤ 0.5
2,G12C G17C,0.637
3,U13A C22G G25C C27U C30G C55A,≤ 0.5
4,G12A C22A A36G A37G,≤ 0.5
5,G12A A15G A65C,≤ 0.5
6,G12A C24G A40C A42G A43C C46U G68C A69U,≤ 0.5
7,G12A C24A A36U A69C,0.599
8,U13A A15G C66U,0.644
9,G12A G25C C30G,≤ 0.5
10,G12A C24A A45G G50A,≤ 0.5
11,G12A A15C,0.773
12,U13A A14C C22A,≤ 0.5
13,G12C C49U A70U,0.692
14,G12A G52A U59A A69C A70C,≤ 0.5
15,G12A C27U C49U,0.611
16,G12A C61G,0.605
17,U13A A14U C22G A37G G41A,≤ 0.5
18,G12A U59A,0.8
19,G12C C34U G44A G52A,≤ 0.5
20,G12C C24U C49U C55U G68C,≤ 0.5
21,G12A A21G G48A A65U,0.534
22,C11U U59A,0.757
23,G12A A15G A69C,0.707
